According to ChEMBL document CHEMBL4699390, “Chromone and donepezil hybrids as new multipotent cholinesterase and monoamine oxidase inhibitors for the potential treatment of Alzheimer''s disease” (RSC Med Chem, 2020):
Calls of active or inactive are those of the source. The rule behind the calls is not given here.

Experiments:
[1] = organism: Homo sapiens; assay: Selectivity for recombinant human MAO-B over recombinant human MAO-A
[2] = target: Acetylcholinesterase (Electrophorus electricus, UniProt O42275); assay: Inhibition of electric eel AChE using acetylthiocholine iodide as substrate preincubated with enzyme for 6 mins followed by substrate addition and measured for 180 secs by Ellman's method
Sequence of Acetylcholinesterase (O42275 whole entry): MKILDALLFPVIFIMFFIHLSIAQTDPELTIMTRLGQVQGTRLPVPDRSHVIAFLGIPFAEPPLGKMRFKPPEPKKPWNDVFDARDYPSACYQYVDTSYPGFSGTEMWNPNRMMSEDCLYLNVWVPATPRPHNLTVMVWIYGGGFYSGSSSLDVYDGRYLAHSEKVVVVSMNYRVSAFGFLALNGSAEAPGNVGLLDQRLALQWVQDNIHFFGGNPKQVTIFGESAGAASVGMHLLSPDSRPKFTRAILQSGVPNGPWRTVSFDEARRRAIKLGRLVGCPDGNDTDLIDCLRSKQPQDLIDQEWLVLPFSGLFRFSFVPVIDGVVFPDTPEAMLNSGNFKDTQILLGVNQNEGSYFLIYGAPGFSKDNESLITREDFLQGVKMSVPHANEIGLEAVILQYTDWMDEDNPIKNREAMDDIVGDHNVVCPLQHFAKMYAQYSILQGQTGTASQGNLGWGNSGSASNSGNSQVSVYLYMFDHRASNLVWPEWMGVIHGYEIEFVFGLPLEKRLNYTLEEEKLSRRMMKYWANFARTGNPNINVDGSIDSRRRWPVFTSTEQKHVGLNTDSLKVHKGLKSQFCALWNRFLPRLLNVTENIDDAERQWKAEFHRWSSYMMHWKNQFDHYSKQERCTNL

[3] = target: T1, Amine oxidase [flavin-containing] B (Homo sapiens, UniProt P27338)
T1 sequence (P27338 whole entry): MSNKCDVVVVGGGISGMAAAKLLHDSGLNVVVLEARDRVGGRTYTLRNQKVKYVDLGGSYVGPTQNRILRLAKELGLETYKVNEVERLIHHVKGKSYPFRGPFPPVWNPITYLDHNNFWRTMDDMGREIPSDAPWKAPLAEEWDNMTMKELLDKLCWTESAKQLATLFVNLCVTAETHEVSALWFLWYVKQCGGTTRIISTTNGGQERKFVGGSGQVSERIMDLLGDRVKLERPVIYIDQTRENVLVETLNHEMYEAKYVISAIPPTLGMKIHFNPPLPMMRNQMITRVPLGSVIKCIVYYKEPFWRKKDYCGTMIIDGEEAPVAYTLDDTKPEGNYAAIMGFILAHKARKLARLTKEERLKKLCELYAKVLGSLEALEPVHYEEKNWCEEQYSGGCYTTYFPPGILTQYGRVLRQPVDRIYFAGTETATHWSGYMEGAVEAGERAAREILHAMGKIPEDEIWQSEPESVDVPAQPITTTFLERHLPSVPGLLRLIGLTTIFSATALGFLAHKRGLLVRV

[4] = target: Cholinesterase (Equus caballus, UniProt P81908); assay: Inhibition of equine serum BuChE using butyrylthiocholine iodide as substrate preincubated with enzyme for 6 mins followed by substrate addition and measured for 180 secs by Ellman's method
Sequence of Cholinesterase (P81908 whole entry): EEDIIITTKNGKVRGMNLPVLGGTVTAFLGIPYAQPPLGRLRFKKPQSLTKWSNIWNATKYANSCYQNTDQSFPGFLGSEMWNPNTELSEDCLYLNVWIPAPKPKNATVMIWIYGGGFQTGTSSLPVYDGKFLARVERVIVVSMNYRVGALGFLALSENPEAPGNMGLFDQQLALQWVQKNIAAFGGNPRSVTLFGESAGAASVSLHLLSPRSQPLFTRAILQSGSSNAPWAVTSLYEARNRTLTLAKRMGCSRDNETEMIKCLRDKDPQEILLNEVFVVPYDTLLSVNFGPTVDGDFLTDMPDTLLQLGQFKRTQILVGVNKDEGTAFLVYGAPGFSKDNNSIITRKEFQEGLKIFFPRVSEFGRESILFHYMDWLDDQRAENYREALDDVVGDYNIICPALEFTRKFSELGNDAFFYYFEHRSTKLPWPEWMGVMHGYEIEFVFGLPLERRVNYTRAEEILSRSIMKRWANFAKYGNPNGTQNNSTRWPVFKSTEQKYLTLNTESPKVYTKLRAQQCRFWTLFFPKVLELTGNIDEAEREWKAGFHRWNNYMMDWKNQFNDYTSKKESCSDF
Outline: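 Ellman assay. Enzyme at 0.12 U/mL in 50 mM Tris-HCl pH 8.0 with 0.1% w/v BSA, plus 1.5 mM DTNB, preincubated with compound (0.001-100 μM, diluted from DMSO stock into Tris buffer with MgCl₂/NaCl) at 37 °C for 6 min. Then 15 mM butyrylthiocholine iodide was added, and absorbance at 405 nm was read at 0, 60, 120 and 180 s. IC50 from nonlinear regression of log concentration-response curves; at least three experiments in triplicate.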

[5] = Selectivity index, ratio of IC50 for equine serum BuChE to IC50 for electric eel AChE by Ellman's method
[6] = target: T2, Amine oxidase [flavin-containing] A (Homo sapiens, UniProt P21397); assay: Inhibition of recombinant human MAO- A using p-tyramine as substrate at 100 uM preincubated with enzyme for 15 mins followed incubation with substrate for 20 mins by Amplex red reagent based fluorescence based analysis relative to control; details: time 35 min
T2 sequence (P21397 whole entry): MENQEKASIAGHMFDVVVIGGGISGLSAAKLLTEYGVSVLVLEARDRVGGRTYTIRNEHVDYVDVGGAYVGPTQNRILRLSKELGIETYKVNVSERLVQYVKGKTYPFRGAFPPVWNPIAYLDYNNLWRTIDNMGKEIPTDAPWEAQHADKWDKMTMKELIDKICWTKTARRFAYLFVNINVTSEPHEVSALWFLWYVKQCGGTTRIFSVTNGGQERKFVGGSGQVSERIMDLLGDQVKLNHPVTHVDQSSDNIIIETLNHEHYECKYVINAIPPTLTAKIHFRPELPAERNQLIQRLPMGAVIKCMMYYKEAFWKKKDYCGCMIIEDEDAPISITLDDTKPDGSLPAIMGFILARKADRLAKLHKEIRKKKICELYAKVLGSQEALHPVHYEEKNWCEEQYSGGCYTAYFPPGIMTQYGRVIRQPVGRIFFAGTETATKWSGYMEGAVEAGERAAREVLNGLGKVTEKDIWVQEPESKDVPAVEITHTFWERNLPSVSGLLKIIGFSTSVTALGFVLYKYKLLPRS
Outline: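 Human MAO-A (1.1 µg protein, activity set to oxidize 165 pmol p-tyramine/min) was preincubated with compound in 0.05 M potassium phosphate pH 7.4 at 37 °C for 15 min in the dark. The reaction was started with 2 mM p-tyramine, 2 U/mL HRP and 200 µM Amplex Red for 20 min at 37 °C. Fluorescence was read at ex 545/em 590 nm, and inhibition was calculated against the uninhibited control after background subtraction.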

[7] = target: T1, Amine oxidase [flavin-containing] B; assay: Competitive inhibition of recombinant human MAO-B using varying concentration of p-tyramine as substrate at 0.13 to 0.54 uM by Lineweaver-burk plot analysis; details: dose 0.13-0.54 µM
Outline: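 Preincubation-free kinetic run with human MAO-B: initial oxidation rates of p-tyramine measured at six substrate concentrations without inhibitor and with three inhibitor concentrations (0.54, 0.27, 0.13 μM). Activity was read by the Amplex Red/horseradish peroxidase fluorescence method. Plots were fitted by weighted least-squares analysis, assuming the variance of v is a constant percentage of v.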

[8] = in vitro; details: PAMPA
[9] = system: PC-12; assay: Cytotoxicity against rat PC12 cells assessed as cell viability at 1 to 50 uM measured after 24 hrs by MTT assay; type: cell-based; details: pc-12, 24 h, dose 1-50 µM
Outline: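 PC12 cells were grown at 37 °C, 5% CO₂ in DMEM with 10% bovine calf serum and penicillin/streptomycin, then seeded at 10,000 cells/well. At the required confluence they were switched to serum-free medium with compound for 24 h. Viability was read by MTT (4 h at 37 °C), with formazan dissolved in DMSO.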

[10] = target: Cholinesterase (Equus caballus) (UniProt P81908); assay: Competitive inhibition of equine serum BuChE […] using varying concentrations of butyrylthiocholine iodide as substrate at 2.6 to 10.5 uM by Lineweaver-burk plot analysis; details: dose microM 2.6-10.5
Sequence of Cholinesterase (Equus caballus) (P81908 whole entry): as the sequence (P81908 whole entry) above

[11] = target: T2, Amine oxidase [flavin-containing] A; assay: Inhibition of recombinant human MAO- A using p-tyramine as substrate preincubated with enzyme for 15 mins followed incubation with substrate for 20 mins by Amplex red reagent based fluorescence based analysis
[12] = target: Acetylcholinesterase (Electrophorus electricus) (UniProt O42275); assay: Mixed-type inhibition of electric eel AChE using varying concentration of acetylthiocholine iodide as substrate at 0.185 to 0.74 uM by Lineweaver-burk plot analysis; details: dose microM 0.185-0.74
Sequence of Acetylcholinesterase (Electrophorus electricus) (O42275 24-633 limits assumed): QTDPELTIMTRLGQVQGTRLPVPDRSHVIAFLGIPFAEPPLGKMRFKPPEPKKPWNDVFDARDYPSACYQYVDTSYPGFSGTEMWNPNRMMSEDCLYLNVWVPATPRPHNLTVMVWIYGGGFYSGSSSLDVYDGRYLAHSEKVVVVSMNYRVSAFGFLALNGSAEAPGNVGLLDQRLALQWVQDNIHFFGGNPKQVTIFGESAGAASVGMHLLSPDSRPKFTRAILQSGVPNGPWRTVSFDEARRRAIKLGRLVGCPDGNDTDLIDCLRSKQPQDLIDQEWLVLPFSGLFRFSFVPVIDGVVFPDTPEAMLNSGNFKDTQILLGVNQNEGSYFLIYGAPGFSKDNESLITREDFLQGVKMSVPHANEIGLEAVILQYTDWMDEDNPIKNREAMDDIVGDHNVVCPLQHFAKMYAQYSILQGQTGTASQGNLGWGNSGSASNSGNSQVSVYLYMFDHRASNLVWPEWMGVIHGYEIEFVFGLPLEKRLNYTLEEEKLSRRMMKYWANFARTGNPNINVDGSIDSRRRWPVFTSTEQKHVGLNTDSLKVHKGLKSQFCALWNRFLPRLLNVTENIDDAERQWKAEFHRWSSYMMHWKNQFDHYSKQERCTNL

Structure (SMILES) | Selectivity ratio [1] | IC50 [2] [µM] | IC50 [3] [µM] | IC50 [4] [µM] | Ratio IC50 [5] | inhibition at 100 µM [6] [%] | inhibition (INH) [7] | Papp at 16 h [8] [×10⁻⁶ cm/s] | Activity [9] | inhibition [10] | IC50 [11] [µM] | inhibition [12]
O=C(NCCC1CCN(Cc2ccccc2)CC1)c1coc2cc(Br)ccc2c1=O | > 3.4 | 0.154 | 29.5 | 1.24 | 11.9 | 30.3 |  |  |  |  |  | 
O=C(NC1CCN(Cc2ccccc2)CC1)c1coc2ccc(Br)cc2c1=O | > 4.4 | 1.57 | 22.8 | 9.45 | 6.1 | 35.5 |  |  |  |  |  | 
O=C(NCCC1CCN(Cc2ccccc2)CC1)c1coc2ccc(OCc3ccccc3)cc2c1=O | 247 | 0.37 | 0.272 | 5.24 | 14.2 |  | Active | 5.4 | Non-Toxic | Active | 67.2 | Active
COc1ccc2occ(C(=O)NC3CCN(Cc4ccccc4)CC3)c(=O)c2c1 | > 2.1 | 10.1 | 46.3 | 24.4 | 2.4 | 7.5 |  |  |  |  |  | 
O=C(NCCC1CCN(Cc2ccccc2)CC1)c1cc(=O)c2ccccc2o1 | > 4.9 | 0.31 | 20 | 1.54 | 4.9 | 29.5 |  |  |  |  |  | 
Cc1ccc2occ(C(=O)NC3CCN(Cc4ccccc4)CC3)c(=O)c2c1 | > 5.1 | 1.74 | 19.5 | 15.3 | 8.8 | 48.1 |  |  |  |  |  | 
COc1ccc2c(=O)c(C(=O)NC3CCN(Cc4ccccc4)CC3)coc2c1 | > 3.5 | 1.58 | 28.6 | 9.78 | 6.2 | 37.4 |  |  |  |  |  | 
O=C(NCCC1CCN(Cc2ccccc2)CC1)c1coc2ccccc2c1=O | < 2.8 | 0.069 | 35.3 | 0.6 | 8.7 | 68.6 |  |  |  |  |  | 
O=C(NC1CCN(Cc2ccccc2)CC1)c1coc2ccc(OCc3ccccc3)cc2c1=O | 211 | 1.85 | 0.035 | 12.4 | 6.7 |  |  | 4.6 | Non-Toxic |  | 11.6 | 
Cc1ccc2occ(C(=O)NCCC3CCN(Cc4ccccc4)CC3)c(=O)c2c1 | > 1.9 | 0.11 | 52.5 | 0.91 | 8.3 | 30.6 |  |  |  |  |  | 
COc1ccc2c(=O)c(C(=O)NCCC3CCN(Cc4ccccc4)CC3)coc2c1 | > 3.2 | 0.145 | 30.9 | 0.52 | 3.7 | 32.4 |  |  |  |  |  | 
COc1ccc2occ(C(=O)NCCC3CCN(Cc4ccccc4)CC3)c(=O)c2c1 | < 8.9 | 0.033 | 11.2 | 0.45 | 13.7 | 72.4 |  | 16.7 | Non-Toxic |  |  | 
O=C(NC1CCN(Cc2ccccc2)CC1)c1coc2ccccc2c1=O | < 5.6 | 2.96 | 17.7 | 18.7 | 6.3 | 63.8 |  | 15.6 |  |  |  | 
O=C(NC1CCN(Cc2ccccc2)CC1)c1cc(=O)c2ccccc2o1 | > 3.1 | 5.69 | 33.3 | 27.9 | 7.6 | 29.7 |  |  |  |  |  | 
O=C(NC1CCN(Cc2ccccc2)CC1)c1coc2cc(Br)ccc2c1=O | > 5.1 | 9.23 | 19.7 | 18.2 | 1.2 | 31.6 |  |  |  |  |  | 
O=C(NCCC1CCN(Cc2ccccc2)CC1)c1coc2ccc(Br)cc2c1=O | > 3.8 | 0.104 | 26.1 | 1.17 | 11.3 | 48.2 |  |  |  |  |  | 
